Data as given in the M2OR odorant receptor database.
Changes are numbered by the printed parent chain.

Key:
Details in all cases: stereoisomer not certain
[1] = tested on: OR1D2
Summary of the method: (§1)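 Transient luciferase assays in mammalian cell lines were common, though methods varied by source. The values come from published papers and their supplementary material, with extra details from the original authors when needed. Responsive refers to a measured signal the original authors judged statistically different from baseline, and non-responsive (inactive) to the remainder.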
Target sequence in this assay (as listed by the source): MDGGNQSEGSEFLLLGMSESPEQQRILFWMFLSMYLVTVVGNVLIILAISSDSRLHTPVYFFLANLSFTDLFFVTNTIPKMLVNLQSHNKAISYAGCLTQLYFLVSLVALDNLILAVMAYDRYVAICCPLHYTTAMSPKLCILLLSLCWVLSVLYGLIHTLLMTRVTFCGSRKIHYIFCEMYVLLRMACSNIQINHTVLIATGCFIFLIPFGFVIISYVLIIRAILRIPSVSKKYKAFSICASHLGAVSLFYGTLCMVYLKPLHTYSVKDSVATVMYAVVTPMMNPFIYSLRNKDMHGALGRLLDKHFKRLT

[2] = tested on: OR1D2; remark: listed apart in the source
Summary of the method: as §1
Target sequence in this assay (as listed by the source): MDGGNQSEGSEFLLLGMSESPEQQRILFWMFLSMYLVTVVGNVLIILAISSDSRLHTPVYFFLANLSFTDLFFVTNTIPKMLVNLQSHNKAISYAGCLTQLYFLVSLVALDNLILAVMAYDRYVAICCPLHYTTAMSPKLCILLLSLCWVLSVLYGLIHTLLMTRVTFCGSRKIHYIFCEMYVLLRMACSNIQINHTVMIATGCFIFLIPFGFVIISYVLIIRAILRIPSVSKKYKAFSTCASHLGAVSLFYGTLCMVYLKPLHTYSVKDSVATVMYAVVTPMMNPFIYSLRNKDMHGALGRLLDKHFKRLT

[3] = tested on: OR1D2; remark: listed apart in the source
Summary of the method: as §1
Target sequence in this assay (as listed by the source): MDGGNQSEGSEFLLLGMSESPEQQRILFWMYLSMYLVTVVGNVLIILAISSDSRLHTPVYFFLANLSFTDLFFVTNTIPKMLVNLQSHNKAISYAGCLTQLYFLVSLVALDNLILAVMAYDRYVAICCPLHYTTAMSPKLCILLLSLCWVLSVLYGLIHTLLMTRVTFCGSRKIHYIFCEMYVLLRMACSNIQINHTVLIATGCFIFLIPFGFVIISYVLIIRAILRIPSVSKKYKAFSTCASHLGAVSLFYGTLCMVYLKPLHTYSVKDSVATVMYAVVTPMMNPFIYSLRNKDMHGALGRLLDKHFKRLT

[4] = target: T1, OR1D4 (Homo sapiens) (UniProt P47884)
T1 sequence (whole entry): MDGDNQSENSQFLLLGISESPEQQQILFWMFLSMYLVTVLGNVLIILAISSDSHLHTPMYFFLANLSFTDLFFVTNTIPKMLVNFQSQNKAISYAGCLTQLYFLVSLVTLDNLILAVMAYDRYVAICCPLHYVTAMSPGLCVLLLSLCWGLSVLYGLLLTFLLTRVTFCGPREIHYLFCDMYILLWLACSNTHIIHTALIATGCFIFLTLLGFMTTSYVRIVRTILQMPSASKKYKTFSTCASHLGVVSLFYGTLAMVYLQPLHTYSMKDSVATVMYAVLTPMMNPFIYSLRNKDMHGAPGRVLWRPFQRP
Summary of the method: as §1

[5] = target: T2, OR1D5 (Homo sapiens) (UniProt P58170)
T2 sequence (whole entry): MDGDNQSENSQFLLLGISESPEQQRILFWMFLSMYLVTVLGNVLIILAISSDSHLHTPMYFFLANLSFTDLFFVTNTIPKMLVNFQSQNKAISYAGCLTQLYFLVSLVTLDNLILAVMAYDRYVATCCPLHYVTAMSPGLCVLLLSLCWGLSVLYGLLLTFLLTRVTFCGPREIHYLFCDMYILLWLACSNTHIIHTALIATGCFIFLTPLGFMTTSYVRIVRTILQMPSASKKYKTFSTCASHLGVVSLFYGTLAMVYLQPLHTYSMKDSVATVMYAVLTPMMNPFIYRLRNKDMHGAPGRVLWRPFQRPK
Summary of the method: as §1

[6] = target: T3, OR1E2 (Homo sapiens) (UniProt P47887)
T3 sequence (whole entry): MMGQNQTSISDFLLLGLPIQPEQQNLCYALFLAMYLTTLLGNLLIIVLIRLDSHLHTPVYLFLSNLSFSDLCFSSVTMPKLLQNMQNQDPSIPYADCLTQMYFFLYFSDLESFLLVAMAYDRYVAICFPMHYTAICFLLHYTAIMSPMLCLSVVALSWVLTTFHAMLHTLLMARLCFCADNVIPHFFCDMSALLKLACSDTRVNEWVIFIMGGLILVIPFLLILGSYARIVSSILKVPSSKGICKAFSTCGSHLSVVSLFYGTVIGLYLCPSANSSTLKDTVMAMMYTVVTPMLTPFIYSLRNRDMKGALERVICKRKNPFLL
Summary of the method: as §1

[7] = target: OR1E3 (Homo sapiens) (UniProt Q8WZA6)
Chain of OR1E3 (Homo sapiens) (Q8WZA6 whole entry): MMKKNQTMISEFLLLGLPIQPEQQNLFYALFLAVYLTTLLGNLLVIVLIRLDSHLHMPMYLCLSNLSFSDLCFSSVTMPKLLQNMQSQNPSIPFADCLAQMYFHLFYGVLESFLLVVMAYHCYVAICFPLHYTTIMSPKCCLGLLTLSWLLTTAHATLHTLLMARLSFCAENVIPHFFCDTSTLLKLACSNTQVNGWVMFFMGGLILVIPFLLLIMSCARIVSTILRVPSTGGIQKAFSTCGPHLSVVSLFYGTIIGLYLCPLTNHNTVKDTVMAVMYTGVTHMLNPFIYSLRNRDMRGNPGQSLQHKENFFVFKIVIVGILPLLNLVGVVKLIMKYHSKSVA
Summary of the method: as §1

[8] = target: T4, OR1F1 (Homo sapiens) (UniProt O43749)
T4 sequence (whole entry): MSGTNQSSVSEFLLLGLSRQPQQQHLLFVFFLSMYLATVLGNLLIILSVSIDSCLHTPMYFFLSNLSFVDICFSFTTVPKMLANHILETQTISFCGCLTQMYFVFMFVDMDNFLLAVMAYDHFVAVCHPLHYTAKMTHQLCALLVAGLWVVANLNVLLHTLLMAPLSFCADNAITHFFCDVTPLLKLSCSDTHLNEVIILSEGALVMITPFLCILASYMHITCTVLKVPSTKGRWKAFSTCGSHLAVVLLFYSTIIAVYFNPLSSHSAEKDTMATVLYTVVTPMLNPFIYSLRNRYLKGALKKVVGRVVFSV
Summary of the method: as §1

[9] = target: T5, OR1F12P (Homo sapiens) (UniProt Q8NHA8)
T5 sequence (whole entry): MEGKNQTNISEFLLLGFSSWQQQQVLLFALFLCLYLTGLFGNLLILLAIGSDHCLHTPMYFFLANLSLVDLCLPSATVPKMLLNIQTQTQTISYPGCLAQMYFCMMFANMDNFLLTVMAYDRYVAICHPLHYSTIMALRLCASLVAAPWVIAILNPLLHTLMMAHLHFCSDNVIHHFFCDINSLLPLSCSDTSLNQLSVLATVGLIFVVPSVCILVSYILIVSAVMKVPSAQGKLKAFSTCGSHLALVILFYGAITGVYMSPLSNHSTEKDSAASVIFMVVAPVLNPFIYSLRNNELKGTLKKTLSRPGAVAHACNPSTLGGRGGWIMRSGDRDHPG
Summary of the method: as §1

[10] = target: T6, OR1G1 (Homo sapiens) (UniProt P47890)
T6 sequence (whole entry): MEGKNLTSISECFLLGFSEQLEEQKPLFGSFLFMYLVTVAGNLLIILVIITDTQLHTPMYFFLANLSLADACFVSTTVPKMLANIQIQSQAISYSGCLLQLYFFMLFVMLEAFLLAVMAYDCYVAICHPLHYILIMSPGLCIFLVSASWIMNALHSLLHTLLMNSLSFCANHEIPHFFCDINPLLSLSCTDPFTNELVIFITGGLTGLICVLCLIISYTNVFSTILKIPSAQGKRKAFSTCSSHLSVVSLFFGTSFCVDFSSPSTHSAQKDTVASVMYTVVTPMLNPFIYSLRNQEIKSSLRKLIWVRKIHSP
Summary of the method: as §1

[11] = target: T7, OR1I1 (Homo sapiens) (UniProt O60431)
T7 sequence (whole entry): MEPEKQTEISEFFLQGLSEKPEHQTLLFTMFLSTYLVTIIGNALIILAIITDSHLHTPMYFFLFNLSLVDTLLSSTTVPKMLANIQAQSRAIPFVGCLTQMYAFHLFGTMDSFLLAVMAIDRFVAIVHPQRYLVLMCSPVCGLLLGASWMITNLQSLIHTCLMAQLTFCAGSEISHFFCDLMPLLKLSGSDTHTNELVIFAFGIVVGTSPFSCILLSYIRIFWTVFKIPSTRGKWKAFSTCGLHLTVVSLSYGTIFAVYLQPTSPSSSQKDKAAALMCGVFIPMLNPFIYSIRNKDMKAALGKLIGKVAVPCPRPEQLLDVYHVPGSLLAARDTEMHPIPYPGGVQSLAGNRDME
Summary of the method: as §1

[12] = target: T8, OR1J1 (Homo sapiens) (UniProt Q8NGS3)
T8 sequence (whole entry): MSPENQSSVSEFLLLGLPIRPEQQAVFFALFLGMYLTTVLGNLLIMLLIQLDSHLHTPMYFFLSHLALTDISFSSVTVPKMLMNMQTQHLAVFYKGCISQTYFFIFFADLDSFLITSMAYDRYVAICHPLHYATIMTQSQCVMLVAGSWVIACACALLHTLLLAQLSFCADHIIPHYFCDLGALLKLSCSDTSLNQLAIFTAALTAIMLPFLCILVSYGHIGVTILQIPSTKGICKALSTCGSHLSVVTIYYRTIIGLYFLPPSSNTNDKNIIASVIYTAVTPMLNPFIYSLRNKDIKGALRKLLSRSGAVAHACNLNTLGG
Summary of the method: as §1

[13] = target: T9, OR1K1 (Homo sapiens) (UniProt Q8NGR3)
T9 sequence (whole entry): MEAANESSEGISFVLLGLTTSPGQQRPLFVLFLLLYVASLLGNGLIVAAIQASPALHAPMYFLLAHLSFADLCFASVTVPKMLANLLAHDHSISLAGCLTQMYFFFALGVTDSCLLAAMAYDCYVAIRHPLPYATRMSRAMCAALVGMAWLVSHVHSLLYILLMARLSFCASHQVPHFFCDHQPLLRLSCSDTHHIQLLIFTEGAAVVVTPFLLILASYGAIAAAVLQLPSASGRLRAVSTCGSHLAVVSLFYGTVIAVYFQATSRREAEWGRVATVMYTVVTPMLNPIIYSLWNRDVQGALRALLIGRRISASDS
Summary of the method: as §1

[14] = target: T10, OR1L1 (Homo sapiens) (UniProt Q8NH94)
T10 sequence (whole entry): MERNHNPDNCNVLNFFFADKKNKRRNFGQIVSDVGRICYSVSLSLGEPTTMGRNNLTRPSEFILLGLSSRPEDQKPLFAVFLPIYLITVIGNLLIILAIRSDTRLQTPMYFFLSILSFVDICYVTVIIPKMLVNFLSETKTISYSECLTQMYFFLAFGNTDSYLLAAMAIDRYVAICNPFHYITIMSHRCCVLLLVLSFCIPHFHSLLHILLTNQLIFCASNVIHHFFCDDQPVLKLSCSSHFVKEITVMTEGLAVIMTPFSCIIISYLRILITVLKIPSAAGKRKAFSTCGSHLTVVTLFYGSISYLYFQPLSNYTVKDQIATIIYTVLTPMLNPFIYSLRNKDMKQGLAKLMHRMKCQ
Summary of the method: as §1

[15] = target: T11, OR1E1 (Homo sapiens) (UniProt P30953)
T11 sequence (whole entry): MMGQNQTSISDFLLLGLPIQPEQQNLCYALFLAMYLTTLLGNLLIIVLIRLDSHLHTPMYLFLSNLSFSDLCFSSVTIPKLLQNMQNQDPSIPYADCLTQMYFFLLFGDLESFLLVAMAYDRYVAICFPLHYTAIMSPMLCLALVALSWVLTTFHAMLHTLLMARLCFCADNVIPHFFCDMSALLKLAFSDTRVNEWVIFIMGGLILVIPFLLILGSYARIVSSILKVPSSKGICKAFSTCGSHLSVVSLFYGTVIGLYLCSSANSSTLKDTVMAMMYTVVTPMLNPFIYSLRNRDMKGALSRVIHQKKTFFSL
Summary of the method: as §1

[16] = tested on: T12, OR1E2
T12 sequence (whole entry): T3 sequence (whole entry) with C27R
Summary of the method: as §1

[17] = tested on: T13, OR1F1
T13 sequence (whole entry): T4 sequence (whole entry) with F75S
Summary of the method: as §1

[18] = target: T14, OR1J2 (Homo sapiens) (UniProt Q8NGS2)
T14 sequence (whole entry): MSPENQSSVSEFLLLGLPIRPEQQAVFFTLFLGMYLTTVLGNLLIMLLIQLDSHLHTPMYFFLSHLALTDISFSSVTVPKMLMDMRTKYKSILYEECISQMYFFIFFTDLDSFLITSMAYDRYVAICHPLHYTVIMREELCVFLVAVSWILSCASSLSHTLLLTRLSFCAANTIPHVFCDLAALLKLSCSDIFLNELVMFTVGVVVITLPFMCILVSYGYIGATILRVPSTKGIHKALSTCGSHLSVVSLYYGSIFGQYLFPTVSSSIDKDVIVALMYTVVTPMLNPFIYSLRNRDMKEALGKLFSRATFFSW
Summary of the method: as §1

[19] = target: T15, OR1J4 (Homo sapiens) (UniProt Q8NGS1)
T15 sequence (whole entry): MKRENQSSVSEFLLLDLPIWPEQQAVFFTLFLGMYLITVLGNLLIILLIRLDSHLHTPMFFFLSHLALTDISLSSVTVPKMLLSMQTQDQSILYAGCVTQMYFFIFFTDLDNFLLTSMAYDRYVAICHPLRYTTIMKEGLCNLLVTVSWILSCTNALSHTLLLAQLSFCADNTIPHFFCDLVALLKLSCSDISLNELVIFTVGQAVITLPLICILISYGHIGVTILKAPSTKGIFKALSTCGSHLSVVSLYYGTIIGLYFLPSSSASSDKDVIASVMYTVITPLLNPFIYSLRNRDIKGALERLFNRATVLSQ
Summary of the method: as §1

Measured: odorant receptor agonist call;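 also: active if original authors judged signal statistically different from baseline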

CC(C=O)Cc1ccc(C(C)(C)C)cc1 (centres undefined)
inactive: [1] | [2] | [3]

CC1CCCCCCCCCCCCC(=O)C1 (centres undefined)
not listed: [1] | [2] | [3] | [15] | [16] | [17] | [18] | [19]
inactive: all other assays above

CCCCCCC=CCCC=O
not listed: [1] | [2] | [3] | [4] | [7]
inactive: all other assays above

CCCCCC(=O)C(C)C(C)=O (centres undefined)
not listed: [1] | [2] | [3] | [7] | [16] | [17]
inactive: all other assays above

O=CN1CCCCC1
inactive: [17]

CCCCCCCCCO
active: [10]

CC(=O)c1c(C)c([N+](=O)[O-])c(C(C)(C)C)c([N+](=O)[O-])c1C
not listed: [1] | [2] | [3] | [15] | [16] | [17] | [18] | [19]
inactive: all other assays above
